Results from different studies.
Compare with care: the assays were run in different laboratories.
CA2: Carbonic anhydrase 2 (CA2, Homo sapiens, UniProt P00918)
gag-pol reverse transcriptase: Gag-Pol polyprotein, reverse transcriptase (gag-pol, Human immunodeficiency virus 1, UniProt P03366)
OPRD1: Delta-type opioid receptor (OPRD1, Homo sapiens, UniProt P41143)
PLG trypsin-like site: Plasminogen, trypsin-like site (PLG, Homo sapiens, UniProt P00747)

On1c(=S)ccc2ccccc21  Ki (CA2; enzyme activity, inhibitor, absorbance; pH 8): 730 µM
Cc1cc(/C=C/C#N)cc(C)c1Nc1ccnc(Nc2ccc(C#N)cc2)n1  Kd (gag-pol reverse transcriptase; binding, SPR): 2.53 µM
CNC[C@@H](Cc1ccc(O)cc1)N1CCN(CC2CCCCCC2)[C@@H](C(C)C)C1  IC50 (OPRD1; cell-free assay): > 10 µM
On1ccccc1=S  Ki (CA2; enzyme activity, inhibitor, absorbance): 567 µM
CCOC(=O)c1cncn1[C@@H](C)c1ccc(C2(C(F)(F)F)N=N2)cc1  IC50 (5-hydroxytryptamine receptor 3A (HTR3A, Homo sapiens, UniProt P46098); ion current, two-electrode voltage clamp; oocytes): 9 µM
CCC[C@H](CNC)NC[C@@H](CCC)NCCC1CC2CCC1C2 (some centres unmarked)  IC50 (OPRD1; cell-free assay): > 10 µM
O=C(CCCOc1cccc(Br)c1)N[C@H]1C[C@@H]2C[C@@H]2C1=O (relative stereo)  EC50 (Transcriptional activator protein LasR (lasR, Pseudomonas aeruginosa, UniProt P25084, R61A); reporter gene, agonist): 0.13 µM
Cn1cc(-c2cccc(N3CCc4c(sc5c4CC(C)(C)C5)C3=O)c2CO)cc(Nc2ccncn2)c1=O  Ki (Receptor tyrosine-protein kinase erbB-2 (ERBB2, Homo sapiens, UniProt P04626); enzyme activity, inhibitor, FRET): 1.75 µM
CCC(C)[C@@H](CNC)N1CCN(CCC2CC3CCC2C3)[C@H](C(C)C)C1 (some centres unmarked)  IC50 (OPRD1; cell-free assay): > 10 µM
CC(C)(C)[C@H](NC(=O)[C@H](CCONC(=N)N)NC(=O)Cc1ccc(CN)cc1)C(=O)N[C@@H](CCCCN)C(=O)NCc1ccc(C(=N)N)cc1  Ki (PLG trypsin-like site; enzyme activity, inhibitor; pH 8): 21 µM
C[C@H](N)Cn1ncc2ccc3c(c21)CCCO3  Ki (Alpha-2A adrenergic receptor (ADRA2A, Homo sapiens, UniProt P08913); ligand displacement, radioligand): 6.26 µM
CS(=O)(=O)c1cccc(OCCCC(=O)N[C@H]2C[C@@H]3C[C@@H]3C2=O)c1 (relative stereo)  EC50 (Transcriptional activator protein LasR (lasR, Pseudomonas aeruginosa, UniProt P25084, Y93F); reporter gene, agonist): 0.5 µM
CC(C)(C)[C@H](NC(=O)[C@H](CCCNC(=N)N)NC(=O)Cc1ccc(CNC(=N)N)cc1)C(=O)N[C@@H](CCCNC(=N)N)C(=O)NCc1ccc(C(=N)N)cc1  Ki (PLG trypsin-like site; enzyme activity, inhibitor; pH 8): 3.5 µM
Cc1cn([C@@H]2CC[C@H](OC(C(=O)O)C(=O)O)C2)c(=O)[nH]c1=O  Ki (gag-pol reverse transcriptase; enzyme activity, inhibitor): 6.6 µM
CNC[C@H](Cc1ccc(O)cc1)NC[C@H](Cc1ccc(O)cc1)NCC1CCC(C)CC1 (some centres unmarked)  IC50 (OPRD1; cell-free assay): > 10 µM
CC(C)(C)[C@H](NC(=O)[C@H](CCONC(=N)N)NC(=O)Cc1ccc(CNC(=N)N)cc1)C(=O)N[C@@H](CCCCN)C(=O)NCc1ccc(C(=N)N)cc1  Ki (PLG trypsin-like site; enzyme activity, inhibitor; pH 8): 28 µM
O=C(NCc1ccncc1)Nc1ccc(S(=O)(=O)N2CC3CCC(C2)O3)cc1  Kd (Nicotinamide phosphoribosyltransferase (NAMPT, Homo sapiens, UniProt P43490); ligand displacement, FP): 2 to 6 µM
